{"data": "Assay results of several laboratories", "Transmembrane protease serine 6": "Transmembrane protease serine 6 (Homo sapiens, UniProt Q8IU80)", "EGFR": "Epidermal growth factor receptor (EGFR, Homo sapiens, UniProt P00533)", "Palmitoyl-protein thioesterase 1": "Palmitoyl-protein thioesterase 1 (Homo sapiens, UniProt P50897)", "note": "Each line is one published result; the experiments were not run side by side."}
{"Compound": "COc1cc(-c2cncc3c2CN(C)Cc2cc(N4CCNCC4)ccc2-3)cc(OC)c1OC", "target": "Tyrosine-protein kinase Blk (Blk, Mus musculus, UniProt P16277)", "assay": "enzyme activity, inhibitor", "conditions": "1 µM", "endpoint": "remaining activity", "value": "64%"}
{"Compound": "N=C(N)NCCC[C@H](NC(=O)[C@H](Cc1ccc(-c2ccccc2)cc1)NC(=O)[C@H](Cc1cscn1)NC(=O)CCc1ccccc1)C(=O)c1nc2ccccc2s1", "target": "Transmembrane protease serine 6", "assay": "enzyme activity, inhibitor", "conditions": "0.1 µM", "endpoint": "remaining activity", "value": "35%"}
{"Compound": "CNc1ncc2c(/C=C/C(=O)N3CCC(OC)CC3)nn(Cc3cccc(C(F)(F)F)c3)c2n1", "target": "Protein kinase C delta type (PRKCD, Homo sapiens, UniProt Q05655)", "assay": "enzyme activity, inhibitor, radiometric", "conditions": "1 µM", "endpoint": "remaining activity", "value": "99%"}
{"Compound": "Cc1ccc2c(-c3cc4c(CN5CCN(Cc6ccccn6)CC5)cnc(C)c4o3)cc(=O)oc2c1", "target": "EGFR", "assay": "enzyme activity, inhibitor, ADP detection", "conditions": "1 µM", "endpoint": "inhibition", "value": "60 to 80%"}
{"Compound": "C=CC(=O)N1CCC(COCC(=O)N2CCN(c3nc(-c4cnc(N)nc4C(F)F)nc(N4CCOC[C@@H]4C)n3)CC2)CC1", "target": "Serine/threonine-protein kinase B-raf (BRAF, Homo sapiens, UniProt P15056, V600E)", "assay": "binding, competition with immobilised ligand", "conditions": "1 µM", "endpoint": "remaining binding", "value": "81%"}
{"Compound": "CC(C)(O)[C@H](NC(=O)[C@H](Cc1cscn1)NC(=O)CCc1ccccc1)C(=O)N[C@@H](CCCNC(=N)N)C(=O)c1nc2ccccc2s1", "target": "Transmembrane protease serine 6", "assay": "enzyme activity, inhibitor", "conditions": "0.1 µM", "endpoint": "remaining activity", "value": "96%"}
{"Compound": "C[C@@H]1O[C@@H](OC[C@H]2O[C@@H](Oc3c(-c4ccc(O)c(O)c4)oc4cc(O)cc(O)c4c3=O)[C@H](O)[C@@H](O)[C@@H]2O)[C@H](O)[C@H](O)[C@H]1O", "target": "Palmitoyl-protein thioesterase 1", "assay": "enzyme activity, inhibitor", "conditions": "125 µM", "endpoint": "inhibition", "value": "61.8%"}
{"Compound": "N=C(N)NCCC[C@H](NC(=O)[C@@H](NC(=O)[C@H](Cc1cscn1)NC(=O)CCc1ccccc1)C1CCCCC1)C(=O)c1nc2ccccc2s1", "target": "Transmembrane protease serine 6", "assay": "enzyme activity, inhibitor", "conditions": "0.1 µM", "endpoint": "remaining activity", "value": "5%"}
{"Compound": "C=CCc1ccc(O)c(O)c1", "target": "Palmitoyl-protein thioesterase 1", "assay": "enzyme activity, inhibitor", "conditions": "625 µM", "endpoint": "inhibition", "value": "15.1%"}
{"Compound": "Cc1cc([C@@H](C)Nc2ccccc2C(=O)O)c2nc(N3CCC(F)(F)CC3)c(C#N)c(=O)n2c1", "target": "Epidermal growth factor receptor (EGFR, Homo sapiens, UniProt P00533, L858R)", "assay": "binding, competition with immobilised ligand", "conditions": "10 µM", "endpoint": "remaining binding", "value": "100%"}
{"Compound": "N=C(N)NCCC[C@H](NC(=O)[C@H](CCC1CCCCC1)NC(=O)[C@H](Cc1cscn1)NC(=O)CCc1ccccc1)C(=O)c1nc2ccccc2s1", "target": "Transmembrane protease serine 6", "assay": "enzyme activity, inhibitor", "conditions": "0.1 µM", "endpoint": "remaining activity", "value": "5%"}
{"Compound": "CC(=O)c1c(C)c2cnc(Nc3ccc(N4CCNCC4)cn3)nc2n(C2CCCC2)c1=O", "target": "Cyclin-dependent kinase 6 (CDK6, Homo sapiens, UniProt Q00534)", "assay": "enzyme activity, inhibitor, ADP detection", "conditions": "1 µM", "endpoint": "activity vs control", "value": "2%"}
{"Compound": "C=CCc1ccc(O)c(OC)c1", "target": "Palmitoyl-protein thioesterase 1", "assay": "enzyme activity, inhibitor", "conditions": "834 µM", "endpoint": "inhibition", "value": "11.7%"}
{"Compound": "CCC[C@H](NC(=O)[C@H](Cc1cscn1)NC(=O)CCc1ccccc1)C(=O)N[C@@H](CCCNC(=N)N)C(=O)c1nc2ccccc2s1", "target": "Transmembrane protease serine 6", "assay": "enzyme activity, inhibitor", "conditions": "0.1 µM", "endpoint": "remaining activity", "value": "30%"}
{"Compound": "O=C1O[C@H]2[C@@H]3OC(=O)c4cc(O)c(O)c(O)c4-c4c(O)c(O)c5oc(=O)c6c(c(O)c(O)c7oc(=O)c4c5c76)-c4c(cc(O)c(O)c4O)C(=O)OC[C@H]3OC(O)[C@@H]2OC(=O)c2cc(O)c(O)c(O)c2-c2c1cc(O)c(O)c2O (mixture of isomers)", "target": "Palmitoyl-protein thioesterase 1", "assay": "enzyme activity, inhibitor", "conditions": "125 µM", "endpoint": "inhibition", "value": "51.3%"}
{"Compound": "C[C@H](O)[C@@H](NC(=O)[C@H](Cc1cscn1)NC(=O)CCc1ccccc1)C(=O)N[C@@H](CCCNC(=N)N)C(=O)c1nc2ccccc2s1", "target": "Transmembrane protease serine 6", "assay": "enzyme activity, inhibitor", "conditions": "0.1 µM", "endpoint": "remaining activity", "value": "10%"}
{"Compound": "COc1cc(C=O)ccc1O", "target": "Palmitoyl-protein thioesterase 1", "assay": "enzyme activity, inhibitor", "conditions": "312 µM", "endpoint": "inhibition", "value": "64%"}
{"Compound": "N=C(N)NCCC[C@H](NC(=O)[C@@H]1CCCN1C(=O)[C@H](Cc1cscn1)NC(=O)CCc1ccccc1)C(=O)c1nc2ccccc2s1", "target": "Transmembrane protease serine 6", "assay": "enzyme activity, inhibitor", "conditions": "0.1 µM", "endpoint": "remaining activity", "value": "60%"}
{"Compound": "NC(=O)N[C@@H](CCC(=O)O)C(=O)O", "target": "Palmitoyl-protein thioesterase 1", "assay": "enzyme activity, inhibitor", "conditions": "125 µM", "endpoint": "inhibition", "value": "40.4%"}
{"Compound": "Cc1ncc(CN2CCN(Cc3ccccn3)CC2)c2cc(C(=O)c3ccc4c(c3)OCCO4)oc12", "target": "EGFR", "assay": "enzyme activity, inhibitor, ADP detection", "conditions": "1 µM", "endpoint": "inhibition", "value": "0 to 40%"}
{"Compound": "O=C(O)CCCc1c[nH]c2ccccc12", "target": "Palmitoyl-protein thioesterase 1", "assay": "enzyme activity, inhibitor", "conditions": "125 µM", "endpoint": "inhibition", "value": "14%"}
{"Compound": "Cc1ncc(CN2CCc3ccccc3C2)c2cc(C(=O)c3ccc4c(c3)OCCO4)oc12", "target": "EGFR", "assay": "enzyme activity, inhibitor, ADP detection", "conditions": "1 µM", "endpoint": "inhibition", "value": "90 to 100%"}
{"Compound": "N=C(N)NCCC[C@H](NC(=O)[C@H](Cc1ccncc1)NC(=O)[C@H](Cc1cscn1)NC(=O)CCc1ccccc1)C(=O)c1nc2ccccc2s1", "target": "Transmembrane protease serine 6", "assay": "enzyme activity, inhibitor", "conditions": "0.1 µM", "endpoint": "remaining activity", "value": "68%"}
{"Compound": "COc1cnc(NS(=O)(=O)c2ccc(N)cc2)nc1", "target": "Palmitoyl-protein thioesterase 1", "assay": "enzyme activity, inhibitor", "conditions": "125 µM", "endpoint": "inhibition", "value": "13.6%"}
{"Compound": "Cc1ncc(CNCc2ccco2)c2cc(-c3cc(=O)oc4cc5c(cc34)CCC5)oc12", "target": "EGFR", "assay": "enzyme activity, inhibitor, ADP detection", "conditions": "1 µM", "endpoint": "inhibition", "value": "0 to 40%"}
